Shown are actives, neighbours in structure and some others; about 2.6% of the full set was active somewhere.
SENP8 block-1: SENP8 (human) protease inhibition | Q96LD8 | recombinant SENP8, Nedd8 substrate fluorescence | inhibition, % at 20 µM | actives 0.64% (n = 360,000) | AID 602440; in the data active = inhibition mostly above about 40%, no sharp cut-off; inactive = mostly below about 27%
Target sequence (Q96LD8 whole entry, looked up): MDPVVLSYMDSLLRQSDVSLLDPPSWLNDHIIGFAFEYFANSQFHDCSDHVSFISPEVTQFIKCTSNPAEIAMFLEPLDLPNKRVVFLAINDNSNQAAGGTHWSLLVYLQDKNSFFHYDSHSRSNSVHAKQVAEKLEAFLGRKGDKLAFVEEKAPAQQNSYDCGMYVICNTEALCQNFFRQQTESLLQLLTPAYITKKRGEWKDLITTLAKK
SENP1 inh: inhibitors of human SENP1 SUMO protease catalytic domain. Q9P0U3. AID 624204. recombinant SENP1 catalytic domain, CyPet-SUMO1-YPet FRET cleavage. actives 0.21% (n = 360,000). inhibition, % at 10 µM;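 active = inhibition at least 30% at 10 µM, raw YFP signal under a set limit, fluorescence ratio 0.5 to 1.5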;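 note: 0% = enzyme with DMSO and 100% = no enzyme wells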
Target sequence (Q9P0U3 419-644 limits assumed): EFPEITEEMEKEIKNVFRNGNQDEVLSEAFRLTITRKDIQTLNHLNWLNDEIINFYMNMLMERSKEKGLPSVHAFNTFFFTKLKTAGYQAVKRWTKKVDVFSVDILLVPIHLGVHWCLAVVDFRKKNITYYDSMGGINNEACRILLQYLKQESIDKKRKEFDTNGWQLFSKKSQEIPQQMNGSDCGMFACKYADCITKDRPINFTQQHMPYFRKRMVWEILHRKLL
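Controls: no-enzyme wells low, DMSO-plus-enzyme wells high control. Test system: human recombinant His6-tagged SENP1 catalytic domain enzyme. Reagent: SFCypet-SUMO1-SFYpet FRET protein substrate, 25 nM final. Doses: one dose per compound, 10 µM, 0.5% DMSO. Detection: FRET, CFP and YFP emission. Timing: 50 min reaction at room temperature.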
SENP7 inh: SENP7 protease inhibition. Q9BQF6. recombinant SENP7, Z-RLRGG-aminoluciferin luminescence, 40 min. inhibition, % at 5 µM. actives 1.5% (n = 330,000);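 active = inhibition above about 50% at the single test dose, limit read from the data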;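 note: plate controls were DMSO with enzyme for no effect and no enzyme buffer wells for full effect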
SENP8 block-2: blocks the human protease SENP8; Q96LD8; purified SENP8, Z-RLRGG-aminoluciferin cleavage, luminescence; inhibition, % at 10 µM; actives 1.2% (n = 330,000); in the data active = inhibition above about 50%
SENP6 inh: inhibitors of human SENP6 protease | Recombinant SENP6 catalytic domain, aminoluciferin luminescence | actives 1.8% (n = 330,000) | inhibition, % at 10 µM | Q9GZR1 | AID 2599;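 active = inhibition above about 50% at the single tested dose, limit read from the data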;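 note: plate controls were DMSO wells with enzyme for no effect and DMSO wells lacking enzyme for full effect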
Platelet DG rel: modulates dense granule release in human platelets. inhibition, %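 (compounds screened at 7.5 µM in platelet-rich plasma)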. actives 0.22% (n = 300,000). human platelet-rich plasma, SFLLRN dense granule ATP release, luminescence;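 active = mean replicate score, as percent of positive control, at or above 50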
SENP8 confirm: human SENP8 inhibition, confirmed; inhibition, % at 12.5 µM; shares compounds with SENP7 inh; Recombinant SENP8, Z-RLRGG-aminoluciferin luminescence, 60 min; actives 40% (n = 6,200); AID 488912;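 active = mean inhibition across replicates above about 50%, limit read from the data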
SENP6 conf: human SENP6 inhibition, confirmed; inhibition, % at 12.5 µM; actives 58% (n = 6,200); AID 488915; shares compounds with SENP7 inh; recombinant SENP6, Z-RLRGG-aminoluciferin luminescence
SENP7 confirm: human SENP7 inhibition, confirmed | shares compounds with SENP7 inh | recombinant SENP7, Z-RLRGG-aminoluciferin luminescence, 40 min | inhibition, % at 12.5 µM | actives 69% (n = 6,200)
Casp3 select: caspase-3 inhibition (SENP selectivity assay); shares compounds with SENP7 inh; purified caspase-3, Z-DEVD-aminoluciferin luminescence, 60 min; inhibition, % at 12.5 µM; actives 60% (n = 6,200); AID 488918;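 active = mean inhibition above about 50%, limit read from the data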;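 note: plate controls were enzyme with DMSO for no effect and wells without caspase-3 for full effect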
Target sequence (P42574 28-227 limits assumed): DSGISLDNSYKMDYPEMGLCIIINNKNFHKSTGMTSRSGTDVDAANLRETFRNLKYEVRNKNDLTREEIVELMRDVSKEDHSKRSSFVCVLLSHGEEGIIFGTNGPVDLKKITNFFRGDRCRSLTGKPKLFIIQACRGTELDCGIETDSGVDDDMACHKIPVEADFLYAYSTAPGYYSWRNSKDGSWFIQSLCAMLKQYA
Luc interf: interferes with luciferase luminescence in SENP counter-screen; shares compounds with SENP7 inh; Pre-incubated SENP8/Z-RLRGG-aminoluciferin, luciferase luminescence interference; inhibition, % at 12.5 µM; actives 39% (n = 6,200); AID 488919;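 active = mean inhibition above about 50% when retested at one dose, limit read from the data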;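 note: plate controls were DMSO wells with completed reaction for no effect and substrate without enzyme for full effect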
* marks the source's active call; other numbers are inactive results; i = inactive; x = no result shown.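 Rule for the calls, unless noted: active = mean inhibition above about 50% in the one-dose retest (limit read from the data); inactive = the rest.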

SMILES	SENP8 block-1	SENP1 inh	SENP7 inh	SENP8 block-2	SENP6 inh	Platelet DG rel	SENP8 confirm	SENP6 conf	SENP7 confirm	Casp3 select	Luc interf
Cc1ccccc1-c1cc2c(nn1)-c1ccccc1C2=O	105.3*	1.6	98.5*	96.4*	99.7*	4.9	82.7*	98.8*	101.5*	97.7*	56.4*
COc1ccc(-c2csc(NC(=O)c3ccco3)n2)cc1	-55.3	-4.1	24.7	28.2	55.9*	0.0	43.2	37.8	74.9*	31.9	29.8
CCCCN1CC2([N+](=O)[O-])C=CC(=O)C([N+](=O)[O-])(C1)C2CC(=O)c1ccccc1 (stereo not given)	7.9	-2.1	-1.3	-7.7	87.5*	-8.8	3.8	-1.4	1.8	4.4	2.9
COc1ccccc1N1CCN(C(=O)CN2C(=O)c3cccc4cccc(c34)C2=O)CC1	-17.3	0.2	3.1	5.5	-9.9	-2.0	x	x	x	x	x
Cc1ccc(NC(=O)c2ncn(CCCNCC3CCCCC3)n2)cc1C	-4.7	-5.3	x	x	x	x	x	x	x	x	x
COc1cc(NC(=O)c2ccccc2-n2cnnn2)cc(OC)c1	17.0	1.6	-3.2	5.7	-1.1	0.8	x	x	x	x	x
O=C(Nc1nc2ccccc2s1)c1ccc([N+](=O)[O-])o1	5.8	-1.4	60.2*	50.5*	75.5*	7.1	-28.2	-19.5	-6.2	-5.5	-6.5
O/N=C/c1ccc(OCc2ccccc2)c(Br)c1	2.5	0.7	x	x	x	-8.4	x	x	x	x	x
CC(C)(C)NC(=O)Nc1ccccc1C(N)=O	-33.3	4.1	-0.9	-6.2	-0.2	5.2	x	x	x	x	x
CN(C)c1ccc(C(O)c2cc3ccccc3s2)cc1 (stereo not given)	7.0	0.0	x	x	x	x	x	x	x	x	x
Cc1oc2ccc(OCc3ccc(F)cc3)cc2c1C(=O)O	12.4	0.4	23.4	22.6	55.1*	3.0	44.5	41.5	73.2*	61.8*	61.2*
CC1(C)CC2CC(C)(CN2S(=O)(=O)c2ccc(F)cc2F)C1 (stereo not given)	12.1	2.7	-5.3	10.7	2.9	x	x	x	x	x	x
S=C(Nc1cccnc1)Nc1cccc2cnccc12	-54.9	-1.1	85.5*	91.6*	94.5*	7.8	20.5	48.2	28.4	4.4	-1.1
O=c1c2cc(F)ccc2sn1-c1ccc(F)cc1	6.9	-0.5	44.1	87.9*	93.5*	x	91.5*	92.6*	99.7*	92.5*	85.8*
Cc1ccc(NC(=O)N2CCc3ccccc32)cc1C	6.4	-0.5	92.5*	82.3*	89.7*	16.2	91.4*	91.0*	98.9*	88.1*	81.4*
Cc1cccc(C)c1N(CC(=O)NC1CCCCC1)C(=O)c1csnn1	12.1	2.9	4.4	-2.4	18.9	-8.8	x	x	x	x	x
Cc1[nH][nH]c(=O)c1C(c1cc2c(cc1Br)OCO2)c1c(C)[nH][nH]c1=O	6.7	2.4	-0.6	-3.9	13.6	-2.1	x	x	x	x	x
Fc1ccccc1/C=C/c1ccc2ccccc2n1	-88.9	-0.7	100.4*	95.5*	10.7	41.9	99.8*	100.9*	103.7*	98.8*	99.4*
CN[C@H]1C[C@H]2c3[nH]c4ccc(-c5cccc(C)c5)cc4c3CCN2C[C@H]1[C@H](C)O	-233.6	-27.6	x	x	x	x	x	x	x	x	x
O=C(Nc1cccc(-c2ccc(N3CCOCC3)nn2)c1)c1ccccc1	-18.5	0.3	26.0	5.1	26.8	0.0	x	x	x	x	x
Cc1cc(C(=O)Nc2nnc(C(F)(F)F)s2)no1	-21.5	-0.2	10.0	-6.4	-7.1	3.0	x	x	x	x	x
Clc1ccc(-c2cccs2)nn1	5.6	2.5	-1.2	3.1	-2.3	-3.7	x	x	x	x	x
Cc1ccc([N+](=O)[O-])cc1S(=O)(=O)Nc1cccc(-c2ccc(N3CCCC3)nn2)c1	13.1	3.2	15.7	82.6*	89.6*	6.3	61.6*	75.6*	87.4*	69.9*	5.5
Nc1c(-c2ccccc2)cnn1-c1cccc(Cl)c1	6.1	1.6	93.9*	84.3*	89.9*	14.7	89.6*	89.5*	99.1*	87.1*	81.0*
O=C(COc1ccc(Cc2ccccc2)cc1)c1ccc(F)cc1	1.1	1.7	52.0*	26.3	59.9*	16.6	19.3	36.1	50.8*	24.7	10.9
SMILES	SENP8 block-1	SENP1 inh	SENP7 inh	SENP8 block-2	SENP6 inh	Platelet DG rel	SENP8 confirm	SENP6 conf	SENP7 confirm	Casp3 select	Luc interf
COC(=O)c1ccc(CSc2nc3ccccc3o2)cc1	15.7	0.9	91.1*	86.7*	85.3*	2.7	-24.5	90.7*	99.9*	80.0*	65.1*
O=[N+]([O-])c1ccc(CSc2nc3ccccc3o2)cc1	21.3	2.6	24.4	15.6	52.2*	0.1	52.8*	53.6*	65.6*	35.7	32.0
COc1ccc2nc(NC(=O)c3ccc([N+](=O)[O-])o3)sc2c1	-31.7	-8.7	43.5	16.2	62.6*	4.5	45.7	68.0*	74.0*	14.4	31.7
O=C1CCC(C(=O)N2CCN(c3cnccn3)CC2)CN1CCc1cccc(F)c1 (stereo not given)	-340.2	1.3	-9.1	-4.0	-0.5	-1.1	x	x	x	x	x
COc1ccccc1N1CCN(/N=C/c2ccc([N+](=O)[O-])cc2)CC1	33.7	-2.1	63.6*	54.2*	67.7*	0.7	16.3	12.9	90.9*	48.1	5.8
O=C(Nc1ccc(CN2CCOCC2)cc1)c1cc2ccccc2o1	2.6	1.0	9.5	-2.0	-7.9	-2.6	x	x	x	x	x
CCN1C(=O)/C(=C\N2CCCc3ccccc32)SC1=S	24.2	-97.7	-3.8	-3.3	10.2	25.6	x	x	x	x	x
S=C(Nc1ccc(Cl)cc1)Nc1cccc2cnccc12	-156.2	-21.4	61.7*	84.8*	92.0*	12.5	9.4	56.3*	28.0	7.2	6.1
O=c1cc(NCCO)c2ccccc2o1	9.0	-1.1	-1.5	-1.4	-16.8	1.3	x	x	x	x	x
C/C(=N\NC(=O)c1ccccc1O)c1cccs1	-35.6	-40.8	60.7*	18.2	0.8	-4.7	50.4*	45.1	77.6*	85.1*	57.5*
Cc1ccccc1NC(=O)c1ccc2ccccc2c1	-1.5	2.9	32.0	3.7	25.2	-1.0	x	x	x	x	x
CCCC(=O)Nc1ccc2oc(-c3ccc(OC)c(Br)c3)nc2c1	-274.1	-9.3	51.4*	-20.2	20.7	5.5	-6.7	0.1	2.4	5.5	4.8
COc1ccc(N=C2C(=Nc3ccc(OC)cc3)N(c3ccc(OC)cc3)C(=S)N2C(=O)c2ccc(OC)cc2)cc1	19.5	2.3	6.3	1.6	-3.5	0.2	x	x	x	x	x
CCOC(=O)c1ccc(NC(=O)/C=C/c2cccs2)cc1	-56.4	2.1	78.9*	62.4*	80.8*	1.9	53.1*	53.3*	83.6*	31.9	37.5
O=C(O/N=C1/CCCc2occc21)c1ccccc1	25.0	3.7	94.6*	84.0*	88.6*	0.4	-19.9	84.2*	98.5*	91.7*	53.8*

Screening data (PubChem BioAssay)
